The text below walks through data of publication PMC8682075 (Biochimie, 2020).

Like-named read-outs stand apart in the source and are kept apart here.

In one assay the target is T1, MMUT WT (Homo sapiens, UniProt P22033).
T1 sequence (P22033 33-750): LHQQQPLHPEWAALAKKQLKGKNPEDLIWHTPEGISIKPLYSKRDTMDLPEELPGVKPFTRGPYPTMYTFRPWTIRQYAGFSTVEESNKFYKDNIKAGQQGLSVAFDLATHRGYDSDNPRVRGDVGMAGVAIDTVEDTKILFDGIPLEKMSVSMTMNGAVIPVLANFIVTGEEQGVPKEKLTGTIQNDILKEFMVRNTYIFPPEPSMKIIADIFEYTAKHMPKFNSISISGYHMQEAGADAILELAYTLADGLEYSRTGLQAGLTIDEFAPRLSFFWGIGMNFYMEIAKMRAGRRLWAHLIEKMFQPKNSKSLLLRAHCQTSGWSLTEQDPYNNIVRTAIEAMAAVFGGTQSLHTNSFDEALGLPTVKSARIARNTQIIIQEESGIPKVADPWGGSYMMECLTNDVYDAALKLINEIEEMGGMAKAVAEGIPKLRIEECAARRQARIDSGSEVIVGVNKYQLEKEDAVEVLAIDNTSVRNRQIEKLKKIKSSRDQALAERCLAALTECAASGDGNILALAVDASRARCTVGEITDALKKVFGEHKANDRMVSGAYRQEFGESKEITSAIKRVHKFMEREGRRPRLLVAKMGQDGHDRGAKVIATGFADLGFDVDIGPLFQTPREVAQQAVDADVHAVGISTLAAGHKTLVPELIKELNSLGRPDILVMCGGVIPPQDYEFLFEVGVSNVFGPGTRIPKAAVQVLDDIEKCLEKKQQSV
Briefly: Activity screen. Type of assay: biochemical. The settings on record: cobamide 1 μM, MMUT WT 0.01 μM, 30 minutes. The method, boiled down: (§1)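 At 30 °C, reaction was started with thiokinase, MgCl₂, ADP and methylmalonyl-CoA. Final levels were cofactor 1 μM and (R)-methylmalonyl-CoA 2 mM. Enzyme was WT 0.01 μM, G717V 1 μM, other variants 0.1 μM. After 30 min, an aliquot went into 2.5 mM DTNB; CoA was taken from A412 (ε 14,150 M⁻¹ cm⁻¹).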

For assay [1], the target named is T2, MMUT (methylmalonyl-CoA mutase) (Homo sapiens, UniProt P22033).
T2 sequence (P22033 33-750): T1 sequence (P22033 33-750)
The following applies: cited from earlier work.

For assay [2], the target named is T2, MMUT (methylmalonyl-CoA mutase). The settings on record: read-out: KM, app; previously reported value ref 57; cited from earlier work.
Assay [3] has the same target. Briefly: Coupled thiokinase/DTNB spectrophotometric MMUT activity assay. The class given is biochemical. The essentials:
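In the coupled kinetic assay, succinyl-CoA was converted by thiokinase to CoA, which was detected spectrophotometrically with DTNB. C-terminally His-tagged MMUT was at 10 nM. Enzymatically made (R)-methylmalonyl-CoA was fixed at 4 mM. Adenosylated cofactor was varied per cofactor, from 0.031 μM at lowest to 12 μM at highest. K_M,app and k_cat come from ≥5 replicates over ≥2 independent experiments and two biological samples.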

Assay [4] has as its system MMUT variants G648D, V633G, G717V, P86L, Y100C, Y231N. As to the kind of experiment: Activity screen. The class given is biochemical, human. The following applies: cobamide 1 μM, variants 0.1 μM (G717V 1 μM), 30 minutes. The method, boiled down: as §1
For assay [5], the target named is T2, MMUT (methylmalonyl-CoA mutase). As to the kind of experiment: Cobamide equilibrium binding by quenching of intrinsic protein fluorescence. The following applies: MMUT 0.2 μM, fluorescence quenching. The essentials: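 Fluorescence quenching used MMUT at 0.2 μM, from N-terminal His-tag (E. coli BL21(DE3)pLysS) and C-terminal His-tag preparations. Adenosylated cofactor was titrated at 0.19–2.5 μM or 0.23–2.5 μM, depending on cofactor class. Plate-reader excitation/emission was 282/340 nm. Kd came from a quadratic fit allowing for ligand depletion. Values were averaged over ≥5 technical replicates from ≥2 independent experiments.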

One may read the Kd as the equilibrium constant for the complex coming apart. Usually Km stands for the substrate concentration at which the rate is half of its maximum. Consider `C/C1=C2/[N-][C@H]([C@H](CC(N)=O)[C@@]2(C)CCC(=O)NC[C@@H](C)OP(=O)([O-])O[C@H]2[C@@H](O)[C@@H](n3cnc4cc(C)c(C)cc43)O[C@@H]2CO)[C@]2(C)N=C(/C(C)=C3N=C(/C=C4N=C1[C@@H](CCC(N)=O)C\4(C)C)[C@@H](CCC(N)=O)[C@]\3(C)CC(N)=O)[C@@H](CCC(N)=O)[C@]2(C)CC(N)=O.[CH2-][C@H]1O[C@@H](n2cnc3c(N)ncnc32)[C@H](O)[C@@H]1O.[Co]` [AdoCbl, adenosylcobalamin, reference compound], for which the “activity of WT MMUT with the cobamide (in words)” value on MMUT WT is listed as “active”. Also, the Kd in assay [1] (previous study of MMUT ref 49) is 0.04 µM; in assay [1] (previous study of MMUT ref 50) it was 0.27 ± 0.11 µM; in assay [5] it was 0.08 ± 0.03 µM. Also, the Km in assay [2] is 0.05 µM; in assay [3] (read-out: KM, app, methylmalonyl-CoA 4 mM, MMUT 10 nM) it was 0.04 ± 0.02 µM. Moreover, in assay [3] (coupled spectrophotometric assay), the “MMUT activity with the cobamide (in words)” value was “active”. Besides, in assay [4], the “activity of MMUT variants with the cobamide (in words)” value was “significantly reduced specific activity”.
